IDH1 mut inh: blocks human IDH1 R132H reductase activity; O75874; diaphorase/resazurin fluorescence, 60 min; inhibition, % at 10 µM; 0.18% of 70,000 active; in the data active = inhibition above about 34%; inconclusive = no clear call, values can overlap the other calls; inactive = below about 11%
KDM4C inh: blocks human GASC-1 (KDM4C) demethylase activity. inhibition, % at 12.5 µM. Q9H3R0. GST-KDM4C 2-372, H3K9me3 peptide, LANCE TR-FRET. 0.15% of 96,000 active;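 active = mean replicate inhibition above about 25%, with at least 55% of replicates also reaching it, limit read from the data, passing the limit was not always enough; inconclusive = only one of those two conditions met; inactive = neither condition met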
Target sequence (Q9H3R0 2-372 limits assumed): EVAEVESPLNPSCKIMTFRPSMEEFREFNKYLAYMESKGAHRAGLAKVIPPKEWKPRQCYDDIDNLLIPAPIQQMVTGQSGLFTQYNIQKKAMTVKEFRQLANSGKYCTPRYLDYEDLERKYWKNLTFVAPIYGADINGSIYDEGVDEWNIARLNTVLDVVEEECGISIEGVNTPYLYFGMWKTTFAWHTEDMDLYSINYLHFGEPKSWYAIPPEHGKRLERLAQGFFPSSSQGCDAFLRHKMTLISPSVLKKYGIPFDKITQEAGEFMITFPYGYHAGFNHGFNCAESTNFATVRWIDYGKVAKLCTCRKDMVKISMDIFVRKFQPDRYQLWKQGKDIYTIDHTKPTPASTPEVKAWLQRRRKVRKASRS
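System – N-terminal GST-fused human GASC-1 (KDM4C) fragment, residues 2-372 · Input – enzyme final amount 10 nM · Technique – LANCE TR-FRET, Eu antibody, ULight-streptavidin, EDTA, ex 340 nm, em 618/671 nm · Medium – HEPES buffer, pH 7.5, plus ascorbate · Incubation – enzyme reaction 30 min, then detection 60 min, both room temperature · Reagent – H3K9me3 peptide with Fe(II)/2OG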
T cruzi growth-1: blocks T. cruzi growth in NIH3T3 culture | T. cruzi beta-gal in NIH3T3, GalScreen luminescence, 90 h | inhibition, % at 8.34 µM | 5.9% of 77,000 active | AID 624255;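 active = mean inhibition above about 93%, with at least 55% of replicates each passing it, limit read from the data, passing the limit was not always enough; inconclusive = only one of those two conditions holds; inactive = neither condition holds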
Pf Dd2 inh: P. falciparum Dd2 growth inhibition; SYBR Green, 72 h; hits give low values; activity change, % at 10 µM; AID 1159554; 2.3% of 94,000 active; in the data active = activity change below about -80%; inconclusive = no clear call, values can overlap the other calls
T cruzi growth-2: blocks T. cruzi growth in NIH3T3 host cells | shares compounds with T cruzi growth-1 | T. cruzi beta-gal in NIH3T3, GalScreen luminescence, 90 h | inhibition, % at 8.35 µM | 72% of 5,600 active;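 active = mean replicate inhibition above about 95% and at least 55% of replicates individually reaching it, limit read from the data; inconclusive = only one of the two criteria is met; inactive = neither criterion is met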
T cruzi growth-3: Trypanosoma cruzi proliferation inhibition. shares compounds with T cruzi growth-1. T. cruzi beta-gal in NIH3T3, GalScreen luminescence, 90 h. inhibition, % at 2.09 µM. 21% of 5,600 active;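 active = mean inhibition above about 95%, with at least 55% of replicates also reaching it, limit read from the data; inconclusive = meets just one of the two conditions; inactive = meets neither condition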
NIH3T3 tox: cytotoxicity in mouse NIH/3T3 fibroblasts | shares compounds with T cruzi growth-1 | NIH/3T3 viability, CellTiter-Glo ATP luminescence, 90 h | cytotoxicity (signal decrease), % at 8.35 µM | 14% of 5,600 active | AID 651742;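 active = mean signal decrease across replicates above about 35% based on untreated-well scatter, with enough replicates individually passing, limit read from the data; inconclusive = no rule stated though some were filed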
3T3 cytotox 2: NIH/3T3 (mouse) viability loss; shares compounds with T cruzi growth-1; NIH/3T3 viability, CellTiter-Glo ATP luminescence, 90 h; inhibition, % at 24.9 µM; 56% of 5,600 active; AID 651744;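 active = mean loss of cell viability signal at or above a set limit, and enough replicates individually reaching it; inconclusive = meets only the mean limit or only the replicate share; inactive = meets neither condition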
Each line names hits and unclear results; the compound was inactive in the other large screens (follow-up assays come after a bar, where shown). Rows were chosen to be rich in hits. Some 5.8% of all compounds tested hit in one or more screens of this group.

CC(C)NC(=O)N1[C@H](CO)[C@H](c2ccc(C#CC3CC3)cc2)[C@@H]1C#N	none (no result: IDH1 mut inh)
CN(C)CC(=O)N1[C@@H]2c3ccc(-c4cccc(F)c4)c(=O)n3C[C@@H]2[C@@H](CO)[C@@H]1C(=O)NC1CCC1	none (no result: IDH1 mut inh)
CC(=O)Nc1ccc2c(c1)C(=O)N(C)[C@@H]1CC[C@H](CC(=O)NC3CCCCC3)O[C@H]1CO2	none (no result: IDH1 mut inh)
CN1c2ccc(-c3ccccc3F)cc2[C@@H]2[C@@H](CCN2C(=O)Cc2ccccn2)[C@@H]1CO	T cruzi growth-1 104 (no result: IDH1 mut inh) | T cruzi growth-2 101 | T cruzi growth-3 inactive | NIH3T3 tox inactive | 3T3 cytotox 2 inactive
O=C(C[C@@H]1CC[C@@H]2[C@H](COC[C@@H](O)CN2S(=O)(=O)c2ccc(F)cc2)O1)N[C@@H]1CCN(Cc2ccccc2)C1	none (no result: IDH1 mut inh)
C[C@@H]1CCCCO[C@@H](CN(C)C(=O)Nc2ccc(F)cc2)[C@H](C)CN([C@@H](C)CO)C(=O)c2cc(NC(=O)c3ccccc3)ccc2O1	none (no result: IDH1 mut inh)
COc1ccc(NC(=O)Nc2cccc3c2O[C@H](CN(C)C(=O)Nc2ccc4c(c2)OCO4)[C@@H](C)CN([C@@H](C)CO)C3=O)cc1	none (no result: IDH1 mut inh)
O=C(c1cccnc1)N1C[C@@H]2[C@H](c3ccccc31)[C@@H](CO)N2CC1CCCCC1	none (no result: IDH1 mut inh)
O=C(Nc1cccc(F)c1)N1CCCCN2[C@H](CO)[C@H](c3ccc(-c4ccncc4)cc3)[C@@H]2C1	T cruzi growth-1 108 (no result: IDH1 mut inh) | T cruzi growth-2 100 | T cruzi growth-3 inactive | NIH3T3 tox inactive | 3T3 cytotox 2 inactive
C/C=C/c1ccc([C@@H]2[C@H]3CN(C(=O)Cc4cccnc4)CC(=O)N3[C@H]2CO)cc1	none (no result: IDH1 mut inh, T cruzi growth-1)
CN(C)C(=O)C[C@@H]1C[C@@H]2c3cc(NS(=O)(=O)c4ccccc4)ccc3O[C@@H]2[C@H](CO)O1	none
COc1ccc(NC(=O)N2CCCCN3[C@H](C2)[C@@H](c2ccc(C#Cc4ccccc4)cc2)[C@@H]3CO)cc1	T cruzi growth-1 inconclusive (no result: IDH1 mut inh, KDM4C inh) | T cruzi growth-2 104 | T cruzi growth-3 119 | NIH3T3 tox 60 | 3T3 cytotox 2 104
C[C@H](CO)N1C[C@H](C)[C@H](CN(C)Cc2ccc(-c3ccccc3)cc2)Oc2ccc(NC(=O)Nc3ccc(C(F)(F)F)cc3)cc2C1=O	T cruzi growth-1 81 | T cruzi growth-2 98 | T cruzi growth-3 inactive | NIH3T3 tox inactive | 3T3 cytotox 2 105
CO[C@H]1CN(C)C(=O)c2cc(NC(=O)C3CCCCC3)ccc2OC[C@H](C)NC[C@H]1C	T cruzi growth-1 107 | T cruzi growth-2 inactive | T cruzi growth-3 inactive | NIH3T3 tox inactive | 3T3 cytotox 2 inactive
C[C@H]1CN([C@@H](C)CO)C(=O)c2cc(NC(=O)Nc3ccc(C(F)(F)F)cc3)ccc2O[C@H]1CN(C)Cc1ccc(-c2ccccc2)cc1	T cruzi growth-1 118 | T cruzi growth-2 106 | T cruzi growth-3 inconclusive | NIH3T3 tox inactive | 3T3 cytotox 2 104
C[C@H](CO)N1C[C@H](C)[C@H](CN(C)C(=O)Nc2ccc3c(c2)OCO3)Oc2ncc(C#Cc3ccc(C(F)(F)F)cc3)cc2C1=O	T cruzi growth-1 inconclusive | T cruzi growth-2 100 | T cruzi growth-3 inconclusive | NIH3T3 tox inactive | 3T3 cytotox 2 106
CNC[C@H]1OCCCC[C@H](C)Oc2ccc(NS(=O)(=O)c3ccc(C)cc3)cc2C(=O)N([C@@H](C)CO)C[C@@H]1C	T cruzi growth-1 102 | T cruzi growth-2 inactive | T cruzi growth-3 inactive | NIH3T3 tox inactive | 3T3 cytotox 2 inactive
C[C@@H]1CN([C@H](C)CO)C(=O)c2cc(NC(=O)CCC(F)(F)F)ccc2O[C@@H](C)CCCCO[C@H]1CN(C)C(=O)Nc1ccc(F)cc1	none
C[C@H]1CN([C@@H](C)CO)C(=O)c2cccc(NC(=O)Nc3ccc(C(F)(F)F)cc3)c2O[C@H]1CN(C)Cc1ccc(Cl)c(Cl)c1	T cruzi growth-1 inconclusive (no result: IDH1 mut inh) | T cruzi growth-2 98 | T cruzi growth-3 105 | NIH3T3 tox inactive | 3T3 cytotox 2 103
O=C(Nc1ccc(F)cc1)N1CCCCN2[C@H](CO)[C@H](c3ccc(-c4ccccc4F)cc3)[C@H]2C1	none (no result: IDH1 mut inh, KDM4C inh)

Screening data (PubChem BioAssay)
